Assays:
Type in all cases: functional
Details in all cases: values are per cent of control
OVCAR-5 = experiment: Growth inhibition of human OVCAR5 cells at 10 uM relative to control
Outline: (§1)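 Single-dose preliminary screen in the NCI human cancer cell line panel, run by the NIH. Percent inhibition of cell line growth was calculated by comparison with untreated samples.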

SN12C = experiment: Growth inhibition of human SN12C cells at 10 uM relative to control; outline: as §1
A498 = experiment: Growth inhibition of human A498 cells at 10 uM relative to control; outline: as §1
OVCAR-3 = experiment: Growth inhibition of human OVCAR-3 cells at 10 uM relative to control; outline: as §1
T47D = experiment: Growth inhibition of human T47D cells at 10 uM relative to control
Outline: (§2)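 Single-dose NCI human tumour cell line screen, run by the NIH. Percent inhibition of cell line growth was calculated by comparison with untreated samples.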

K562 = experiment: Growth inhibition of human K562 cells at 10 uM relative to control; outline: as §1
MDA-MB-468 = experiment: Growth inhibition of human MDA-MB-468 cells at 10 uM relative to control; outline: as §1
HCT-116 = experiment: Growth inhibition of human HCT116 cells at 10 uM relative to control; outline: as §1
SK-OV-3 = experiment: Growth inhibition of human SKOV3 cells at 10 uM relative to control; outline: as §1
HT-29 = experiment: Growth inhibition of human HT-29 cells at 10 uM relative to control; outline: as §1
786-0 = experiment: Growth inhibition of human 786-0 cells at 10 uM relative to control; outline: as §1
MDA-MB-435 = experiment: Growth inhibition of human MDA-MB-435 cells at 10 uM relative to control; outline: as §1
HCT-15 = experiment: Growth inhibition of human HCT15 cells at 10 uM relative to control; outline: as §1
UACC-257 = experiment: Growth inhibition of human UACC257 cells at 10 uM relative to control; outline: as §2
KM12 = experiment: Growth inhibition of human KM12 cells at 10 uM relative to control; outline: as §1
BT-549 = experiment: Growth inhibition of human BT549 cells at 10 uM relative to control; outline: as §1
HOP-62 = experiment: Growth inhibition of human HOP62 cells at 10 uM relative to control; outline: as §1
TK-10 = experiment: Growth inhibition of human TK10 cells at 10 uM relative to control; outline: as §2
SF-295 = experiment: Growth inhibition of human SF295 cells at 10 uM relative to control; outline: as §1
DU-145 = experiment: Growth inhibition of human DU145 cells at 10 uM relative to control; outline: as §1
NCI-H226 = experiment: Growth inhibition of human NCI-H226 cells at 10 uM relative to control; outline: as §1
SW-620 = experiment: Growth inhibition of human SW620 cells at 10 uM relative to control; outline: as §2
UACC-62 = experiment: Growth inhibition of human UACC62 cells at 10 uM relative to control; outline: as §2
M14 = experiment: Growth inhibition of human M14 cells at 10 uM relative to control; outline: as §1
OVCAR-4 = experiment: Growth inhibition of human OVCAR4 cells at 10 uM relative to control; outline: as §1
OVCAR-8 = experiment: Growth inhibition of human OVCAR8 cells at 10 uM relative to control; outline: as §1
[1] = Growth inhibition of human Hs 578T cells at 10 uM relative to control; outline: as §1
SK-MEL-5 = experiment: Growth inhibition of human SK-MEL-5 cells at 10 uM relative to control; outline: as §1

O=C(Cn1cc(C(=O)NO)nn1)c1ccccc1
growth, % of control at 10 µM (OVCAR-5): 84.1% | growth, % of control at 10 µM (SN12C): 97.7% | growth, % of control at 10 µM (A498): 67.6% | growth, % of control at 10 µM (OVCAR-3): 146% | growth, % of control at 10 µM (T47D): 102% | growth, % of control at 10 µM (K562): 85.1% | growth, % of control at 10 µM (MDA-MB-468): 110% | growth, % of control at 10 µM (HCT-116): 97.3% | growth, % of control at 10 µM (SK-OV-3): 109% | growth, % of control at 10 µM (HT-29): 115% | growth, % of control at 10 µM (786-0): 105% | growth, % of control at 10 µM (MDA-MB-435): 106% | growth, % of control at 10 µM (HCT-15): 108% | growth, % of control at 10 µM (UACC-257): 112% | growth, % of control at 10 µM (KM12): 108% | growth, % of control at 10 µM (BT-549): 108% | growth, % of control at 10 µM (HOP-62): 118% | growth, % of control at 10 µM (TK-10): 113% | growth, % of control at 10 µM (SF-295): 126% | growth, % of control at 10 µM (DU-145): 135% | growth, % of control at 10 µM (NCI-H226): 87.6% | growth, % of control at 10 µM (SW-620): 94.8% | growth, % of control at 10 µM (UACC-62): 93.3% | growth, % of control at 10 µM (M14): 94.1% | growth, % of control at 10 µM (OVCAR-4): 112% | growth, % of control at 10 µM (OVCAR-8): 96.2% | growth, % of control at 10 µM [1]: 90% | growth, % of control at 10 µM (SK-MEL-5): 111%

Reference: ChEMBL document CHEMBL1140227, “Histone deacetylase inhibitors through click chemistry” (J Med Chem, 2008)
